Measured values: ChEMBL document CHEMBL4392864, “Diketopiperazine-Type Alkaloids from a Deep-Sea-Derived Aspergillus puniceus Fungus and Their Effects on Liver X Receptor α” (J Nat Prod, 2019)
pEC50, pIC50: −log10 of the molar value. Activity calls are given as the source filed them. The rule behind the calls is not given here.

Experiments:
[1] = target: Tyrosine-protein phosphatase non-receptor type 6 (Homo sapiens, UniProt P29350); test: Inhibition of recombinant human SHP1 expressed in Escherichia coli […] preincubated for 15 mins followed by substrate addition and measured after 60 mins
Tyrosine-protein phosphatase non-receptor type 6, sequence (P29350 whole entry): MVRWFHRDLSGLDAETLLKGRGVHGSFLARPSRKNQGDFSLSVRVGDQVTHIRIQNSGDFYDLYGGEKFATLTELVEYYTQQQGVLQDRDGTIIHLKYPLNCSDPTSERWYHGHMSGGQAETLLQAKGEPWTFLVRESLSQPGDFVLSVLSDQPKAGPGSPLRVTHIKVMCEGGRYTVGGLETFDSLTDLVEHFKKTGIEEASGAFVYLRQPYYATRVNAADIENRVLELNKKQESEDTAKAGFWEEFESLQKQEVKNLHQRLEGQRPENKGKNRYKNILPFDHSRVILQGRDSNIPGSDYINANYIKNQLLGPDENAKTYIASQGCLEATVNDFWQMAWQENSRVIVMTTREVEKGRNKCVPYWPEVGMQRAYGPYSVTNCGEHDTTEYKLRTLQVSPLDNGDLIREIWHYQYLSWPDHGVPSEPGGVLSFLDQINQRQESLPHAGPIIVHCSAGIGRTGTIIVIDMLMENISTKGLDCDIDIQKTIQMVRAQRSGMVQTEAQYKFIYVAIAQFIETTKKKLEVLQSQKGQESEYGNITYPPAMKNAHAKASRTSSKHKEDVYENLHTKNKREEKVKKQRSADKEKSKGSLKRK
In short: (§1)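 Recombinant human phosphatases were expressed in E. coli and purified. Enzyme and compound were preincubated for 15 min at room temperature in pH 6.5 buffer (50 mM HEPES, 100 mM NaCl, 1 mM EDTA, 1 mM DTT). Buffer containing 50 mM pNPP was then added and the mix incubated for 60 min at 37 °C. Product p-nitrophenol was read at 405 nm. Assays were run in triplicate and IC50 derived.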

[2] = test system: Colletotrichum gloeosporioides; test: Antifungal activity against Colletotrichum gloeosporioides HNM 1003 assessed as growth inhibition at 0.6 mM measured after 48 hrs by microbroth dilution method; assay type: functional; conditions: HNM 1003, 48 h, read-out: GI
In short: (§2)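 Fungi were grown on PDA plates for 6−8 days at 30 °C, then the mycelia were moved into PD medium and filtered through cotton to give a spore suspension. Each well held PD medium, sample from a 10 mg/mL DMSO stock at about 0.6 mM, and spores (1 × 10^6 CFU). DMSO served as the negative control. OD600 was read at 0 and 48 h at 28 °C and percent growth inhibition calculated.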

[3] = target: T1, Tyrosine-protein phosphatase non-receptor type 1 (Homo sapiens, UniProt P18031); test: Inhibition of recombinant human PTP1B expressed in Escherichia coli […] preincubated for 15 mins followed by substrate addition and measured after 60 mins; in short: as §1
T1 sequence (P18031 whole entry): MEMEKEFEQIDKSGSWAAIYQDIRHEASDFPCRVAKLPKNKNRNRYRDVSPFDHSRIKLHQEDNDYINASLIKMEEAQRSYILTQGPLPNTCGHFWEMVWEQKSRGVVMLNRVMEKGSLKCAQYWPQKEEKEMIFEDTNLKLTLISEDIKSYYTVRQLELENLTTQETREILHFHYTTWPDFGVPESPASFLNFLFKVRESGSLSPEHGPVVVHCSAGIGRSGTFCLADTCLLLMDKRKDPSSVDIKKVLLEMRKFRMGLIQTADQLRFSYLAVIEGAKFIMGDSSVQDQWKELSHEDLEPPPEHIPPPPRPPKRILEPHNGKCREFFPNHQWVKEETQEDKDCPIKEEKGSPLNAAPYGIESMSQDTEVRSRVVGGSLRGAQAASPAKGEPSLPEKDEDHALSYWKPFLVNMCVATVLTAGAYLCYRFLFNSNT

[4] = target: Indoleamine 2,3-dioxygenase 1 (Homo sapiens, UniProt P14902); test: Inhibition of recombinant human IDO1 expressed in Escherichia coli […] preincubated for 15 mins followed by substrate addition and measured after 60 mins
Indoleamine 2,3-dioxygenase 1, sequence (P14902 whole entry): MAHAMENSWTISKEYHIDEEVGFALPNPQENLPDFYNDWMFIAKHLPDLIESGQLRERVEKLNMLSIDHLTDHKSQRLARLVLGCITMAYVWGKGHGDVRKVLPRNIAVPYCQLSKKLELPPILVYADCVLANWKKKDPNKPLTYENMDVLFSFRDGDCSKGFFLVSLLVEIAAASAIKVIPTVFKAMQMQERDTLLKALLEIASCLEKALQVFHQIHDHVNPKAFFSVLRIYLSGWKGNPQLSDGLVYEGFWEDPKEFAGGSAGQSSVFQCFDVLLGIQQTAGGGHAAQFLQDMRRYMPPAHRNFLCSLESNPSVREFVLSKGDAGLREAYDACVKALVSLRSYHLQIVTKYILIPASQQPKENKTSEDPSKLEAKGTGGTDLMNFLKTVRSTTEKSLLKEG

[5] = test system: Fusarium oxysporum; test: Antifungal activity against Fusarium oxysporum HNM 1003 assessed as growth inhibition at 0.6 mM measured after 48 hrs by microbroth dilution method; assay type: functional; conditions: HNM 1003, 48 h, read-out: GI; in short: as §2
[6] = target: L-lactate dehydrogenase A chain (Homo sapiens) (UniProt P00338); test: Inhibition of recombinant human LDHA expressed in Escherichia coli […] preincubated for 15 mins followed by substrate addition and measured after 60 mins
[7] = target: T2, Oxysterols receptor LXR-alpha (Homo sapiens, UniProt Q13133); test: Transactivation of recombinant GAL4-fused human LXRalpha LBD (163 to 447 residues) expressed in human L02 cells measured after 24 hrs by luciferase reporter gene assay; assay type: cell-based
T2 sequence (Q13133 whole entry): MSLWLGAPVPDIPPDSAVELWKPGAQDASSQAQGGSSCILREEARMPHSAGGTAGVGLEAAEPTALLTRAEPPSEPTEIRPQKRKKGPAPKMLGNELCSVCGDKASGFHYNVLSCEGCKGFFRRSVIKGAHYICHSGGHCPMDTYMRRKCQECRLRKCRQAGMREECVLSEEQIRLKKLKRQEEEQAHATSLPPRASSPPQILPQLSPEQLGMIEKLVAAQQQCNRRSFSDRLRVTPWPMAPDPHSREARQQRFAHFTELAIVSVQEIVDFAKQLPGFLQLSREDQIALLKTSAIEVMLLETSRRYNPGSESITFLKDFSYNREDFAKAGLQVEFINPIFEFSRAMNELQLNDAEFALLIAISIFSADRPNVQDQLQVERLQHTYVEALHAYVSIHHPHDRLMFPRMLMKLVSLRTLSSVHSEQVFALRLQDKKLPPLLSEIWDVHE

[8] = test system: Pyricularia oryzae; test: Antifungal activity against Pyricularia oryzae HNM 1003 assessed as growth inhibition at 0.6 mM measured after 48 hrs by microbroth dilution method; assay type: functional; conditions: HNM 1003, 48 h, read-out: GI
[9] = test system: Curvularia australiensis; test: Antifungal activity against Curvularia australiensis BY01 assessed as growth inhibition at 0.6 mM measured after 48 hrs by microbroth dilution method; assay type: functional; conditions: BY01, 48 h, read-out: GI; in short: as §2
[10] = target: T3, Tyrosine-protein phosphatase non-receptor type 2 (Homo sapiens, UniProt P17706); test: Inhibition of recombinant human TCPTP expressed in Escherichia coli […] preincubated for 15 mins followed by substrate addition and measured after 60 mins; in short: as §1
T3 sequence (P17706 whole entry): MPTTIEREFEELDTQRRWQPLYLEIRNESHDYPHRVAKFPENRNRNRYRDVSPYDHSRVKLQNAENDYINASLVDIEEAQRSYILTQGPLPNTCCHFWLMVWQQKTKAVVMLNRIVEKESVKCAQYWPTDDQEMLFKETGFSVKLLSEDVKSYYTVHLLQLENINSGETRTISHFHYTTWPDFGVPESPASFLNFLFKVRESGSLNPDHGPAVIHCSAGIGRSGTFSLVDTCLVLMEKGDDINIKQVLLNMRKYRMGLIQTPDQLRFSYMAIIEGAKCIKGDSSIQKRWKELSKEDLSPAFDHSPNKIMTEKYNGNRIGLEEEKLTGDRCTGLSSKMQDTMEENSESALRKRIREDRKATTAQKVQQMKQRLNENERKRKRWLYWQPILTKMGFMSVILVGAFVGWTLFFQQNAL

[11] = target: T4, Tyrosine-protein phosphatase non-receptor type 9 (Homo sapiens, UniProt P43378); test: Inhibition of recombinant human MEG2 expressed in Escherichia coli […] preincubated for 15 mins followed by substrate addition and measured after 60 mins; in short: as §1
T4 sequence (P43378 whole entry): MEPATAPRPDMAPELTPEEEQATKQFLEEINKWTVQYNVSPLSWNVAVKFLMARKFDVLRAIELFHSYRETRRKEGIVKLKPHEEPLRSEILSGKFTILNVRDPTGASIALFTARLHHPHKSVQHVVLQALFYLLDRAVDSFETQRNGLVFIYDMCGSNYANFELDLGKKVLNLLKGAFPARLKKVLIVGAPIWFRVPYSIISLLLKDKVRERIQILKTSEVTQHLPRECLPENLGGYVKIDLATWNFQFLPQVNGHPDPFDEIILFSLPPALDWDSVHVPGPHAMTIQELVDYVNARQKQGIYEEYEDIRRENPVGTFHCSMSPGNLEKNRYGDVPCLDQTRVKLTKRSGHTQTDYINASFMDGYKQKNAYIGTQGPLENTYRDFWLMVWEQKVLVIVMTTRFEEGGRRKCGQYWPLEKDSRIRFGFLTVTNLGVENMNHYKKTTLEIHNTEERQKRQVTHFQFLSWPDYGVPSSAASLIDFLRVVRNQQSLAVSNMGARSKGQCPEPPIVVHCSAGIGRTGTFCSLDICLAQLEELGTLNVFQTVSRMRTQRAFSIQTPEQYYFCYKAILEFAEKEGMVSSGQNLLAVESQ

[12] = target: T5, Tyrosine-protein phosphatase non-receptor type 11 (Homo sapiens, UniProt Q06124); test: Inhibition of recombinant human SHP2 expressed in Escherichia coli […] preincubated for 15 mins followed by substrate addition and measured after 60 mins; in short: as §1
T5 sequence (Q06124 whole entry): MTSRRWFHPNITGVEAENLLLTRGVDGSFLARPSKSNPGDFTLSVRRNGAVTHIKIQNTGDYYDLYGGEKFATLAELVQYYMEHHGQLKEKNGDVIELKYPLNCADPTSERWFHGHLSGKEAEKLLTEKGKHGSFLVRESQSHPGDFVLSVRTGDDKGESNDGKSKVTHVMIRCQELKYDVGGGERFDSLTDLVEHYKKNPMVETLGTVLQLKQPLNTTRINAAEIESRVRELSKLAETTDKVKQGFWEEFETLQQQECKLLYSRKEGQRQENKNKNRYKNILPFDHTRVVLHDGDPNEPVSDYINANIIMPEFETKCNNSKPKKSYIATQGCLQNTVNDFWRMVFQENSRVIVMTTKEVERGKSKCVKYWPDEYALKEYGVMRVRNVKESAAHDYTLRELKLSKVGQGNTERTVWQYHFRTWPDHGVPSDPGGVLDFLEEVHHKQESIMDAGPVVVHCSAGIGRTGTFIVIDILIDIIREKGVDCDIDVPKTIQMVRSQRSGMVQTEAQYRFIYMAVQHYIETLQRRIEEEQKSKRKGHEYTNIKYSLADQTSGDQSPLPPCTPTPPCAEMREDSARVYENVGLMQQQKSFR

SMILES: C[C@@H]1C(=O)N[C@](O)(Cc2ccccc2)c2nc3c(c(=O)n21)C=CC=CO3
- pIC50 [1]: 4.06 to 4.85
- inhibition of growth at 600 µM [2]: < 50%
- pIC50 [3]: 4.06 to 4.85
- pIC50 [4]: 4.06 to 4.85
- inhibition of growth at 600 µM [5]: < 50%
- inhibition [6]: inactive
- pEC50 [7]: 4.33
- inhibition of growth at 600 µM [8]: < 50%
- inhibition of growth at 600 µM [9]: < 50%
- pIC50 [10]: 4.06 to 4.85
- pIC50 [11]: 4.06 to 4.85
- pIC50 [12]: 4.06 to 4.85
